Assay results taken from ChEMBL document CHEMBL1821619 (Bioorg Med Chem Lett, 2011).

Experiments:
Liver = test: Metabolic stability in mouse liver microsomes at 100 nM upto 250 mins by LC-MS/MS; format: ADME, Microsome; settings: 0.1 µM
How it was run: (§1)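 Compound at 100 nM was incubated with pooled human or mouse liver microsomes (0.5 mg/mL protein) plus NADP. Remaining compound was followed over time by LC-MS/MS.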

Cytochrome P450 3A4 = Cytochrome P450 3A4 (Homo sapiens, UniProt P08684); test: Inhibition of CYP3A4; format: ADME
Cytochrome P450 3A4, sequence (P08684 whole entry, canonical isoform): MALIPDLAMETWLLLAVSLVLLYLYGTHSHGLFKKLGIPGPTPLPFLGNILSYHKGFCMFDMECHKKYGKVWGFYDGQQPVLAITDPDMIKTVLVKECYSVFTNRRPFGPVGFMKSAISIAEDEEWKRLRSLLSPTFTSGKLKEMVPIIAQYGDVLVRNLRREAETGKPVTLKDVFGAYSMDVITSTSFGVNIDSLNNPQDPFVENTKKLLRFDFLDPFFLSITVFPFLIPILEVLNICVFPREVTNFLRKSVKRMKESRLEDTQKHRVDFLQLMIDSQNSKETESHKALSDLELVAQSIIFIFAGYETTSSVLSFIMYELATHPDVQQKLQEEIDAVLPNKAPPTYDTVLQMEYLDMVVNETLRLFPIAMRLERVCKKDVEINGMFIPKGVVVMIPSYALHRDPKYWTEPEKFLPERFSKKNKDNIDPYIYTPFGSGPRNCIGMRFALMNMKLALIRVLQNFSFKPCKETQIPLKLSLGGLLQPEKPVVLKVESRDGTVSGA
How it was run: (§2)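 Compounds were incubated at 37 ± 0.5 °C with agitation with human recombinant CYP isoforms, isoform-selective fluorescent substrates and an NADPH-generating system.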

hERG (KCNH2) = hERG (KCNH2) (Homo sapiens, UniProt Q12809); test: Inhibition of human ERG expressed in HEK293 cells at 10 uM by patch clamp assay; format: cell-based; settings: HEK293 cells expressing human ERG
hERG (KCNH2), sequence (Q12809 whole entry): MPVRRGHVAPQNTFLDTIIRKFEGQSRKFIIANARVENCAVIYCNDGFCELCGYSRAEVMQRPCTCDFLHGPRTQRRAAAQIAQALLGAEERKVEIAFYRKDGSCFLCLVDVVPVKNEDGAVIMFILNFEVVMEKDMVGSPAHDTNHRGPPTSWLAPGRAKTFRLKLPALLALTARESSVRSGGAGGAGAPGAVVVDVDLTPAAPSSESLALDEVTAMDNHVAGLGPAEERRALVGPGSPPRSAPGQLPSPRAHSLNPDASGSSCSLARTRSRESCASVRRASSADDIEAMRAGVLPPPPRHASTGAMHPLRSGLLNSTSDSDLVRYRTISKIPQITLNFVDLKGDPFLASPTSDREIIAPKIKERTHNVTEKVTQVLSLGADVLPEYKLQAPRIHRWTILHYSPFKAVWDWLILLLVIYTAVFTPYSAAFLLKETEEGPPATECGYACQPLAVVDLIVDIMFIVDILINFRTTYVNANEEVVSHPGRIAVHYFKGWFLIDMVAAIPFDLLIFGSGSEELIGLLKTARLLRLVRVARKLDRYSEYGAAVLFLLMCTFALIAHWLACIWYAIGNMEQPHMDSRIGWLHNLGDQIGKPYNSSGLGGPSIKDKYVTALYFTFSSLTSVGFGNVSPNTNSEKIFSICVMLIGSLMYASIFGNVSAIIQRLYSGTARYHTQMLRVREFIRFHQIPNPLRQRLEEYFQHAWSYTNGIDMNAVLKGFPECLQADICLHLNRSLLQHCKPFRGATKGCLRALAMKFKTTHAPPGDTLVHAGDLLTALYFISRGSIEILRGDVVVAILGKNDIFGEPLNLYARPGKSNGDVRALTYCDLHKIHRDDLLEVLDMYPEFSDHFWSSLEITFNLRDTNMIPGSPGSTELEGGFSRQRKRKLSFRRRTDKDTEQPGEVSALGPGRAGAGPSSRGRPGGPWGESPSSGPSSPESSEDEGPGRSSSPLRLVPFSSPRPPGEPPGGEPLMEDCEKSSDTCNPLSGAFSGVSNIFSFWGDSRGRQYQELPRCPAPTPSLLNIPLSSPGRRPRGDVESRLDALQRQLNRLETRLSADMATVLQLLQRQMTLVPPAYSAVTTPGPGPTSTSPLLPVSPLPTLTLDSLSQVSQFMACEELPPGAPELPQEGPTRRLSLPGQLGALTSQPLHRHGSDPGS

Histamine H3 receptor [1] = biological target: Histamine H3 receptor (Homo sapiens, UniProt Q9Y5N1); test: Displacement of [125I]Iodoproxyfan from recombinant human histamine H3 receptor expressed in HEK293 cells after 60 mins; format: cell-based
Histamine H3 receptor (Homo sapiens, UniProt Q9Y5N1), sequence (Q9Y5N1 whole entry): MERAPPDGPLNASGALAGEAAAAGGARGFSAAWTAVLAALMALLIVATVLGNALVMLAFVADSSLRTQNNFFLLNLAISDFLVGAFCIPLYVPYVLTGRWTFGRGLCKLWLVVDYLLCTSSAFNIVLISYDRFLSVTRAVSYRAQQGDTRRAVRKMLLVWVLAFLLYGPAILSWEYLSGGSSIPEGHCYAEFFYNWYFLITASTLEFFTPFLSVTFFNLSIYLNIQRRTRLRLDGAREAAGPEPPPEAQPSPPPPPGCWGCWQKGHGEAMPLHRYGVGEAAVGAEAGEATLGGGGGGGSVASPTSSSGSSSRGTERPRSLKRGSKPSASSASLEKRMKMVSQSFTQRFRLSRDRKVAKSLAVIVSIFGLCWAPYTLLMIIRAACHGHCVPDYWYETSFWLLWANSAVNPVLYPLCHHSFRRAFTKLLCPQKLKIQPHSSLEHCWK

[2] = Ratio of AUC (0 to 8 hrs) in Swiss mouse brain to AUC (0 to 8 hrs) in Swiss mouse plasma at 10 mg/kg, po by LC-MS/MS; format: ADME, organism-based; design: dose 10 mg/kg, route oral; settings: brain and plasma, read-out: Ratio AUC
How it was run: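 Male Swiss mice given single 10 mg/kg oral dose; plasma and brain tissue sampled over 0–8 h and drug quantified by LC-MS/MS; AUC0-8h computed for each matrix, ratio brain to plasma; mean ± SEM of 3 mice.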

[3] = AUC (0 to 8 hrs) in Swiss mouse plasma at 10 mg/kg, po by LC-MS/MS; format: ADME, organism-based; design: time < 8 hr, dose 10 mg/kg, route oral
How it was run: (§3)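 Male Swiss mice received a single 10 mg/kg oral dose. Compound was quantified in plasma and brain tissue by LC-MS/MS over 8 h, and AUC0-8h was derived. Data are mean ± SEM of 3 mice.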

Mus musculus = test: Inverse agonist activity at histamine H3 receptor in po dosed Swiss mouse assessed as brain N-tele-methylhistamine level measured after 90 mins by enzyme immunoassay; format: functional; settings: 1.5 h
How it was run: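 Compounds were given orally to at least 6 male Swiss mice per dose. Brain N-tele-methylhistamine was measured by enzyme immunoassay 90 min after dosing. Intrinsic activity was scaled to ciproxifan as the reference full inverse agonist. ED50 is given as mean ± SEM.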

Histamine H3 receptor [4] = biological target: Histamine H3 receptor (Mus musculus, UniProt P58406); test: Displacement of [125I]Iodoproxyfan from mouse brain cortex histamine H3 receptor after 60 mins; format: tissue-based
Histamine H3 receptor (Mus musculus, UniProt P58406), sequence (P58406 whole entry): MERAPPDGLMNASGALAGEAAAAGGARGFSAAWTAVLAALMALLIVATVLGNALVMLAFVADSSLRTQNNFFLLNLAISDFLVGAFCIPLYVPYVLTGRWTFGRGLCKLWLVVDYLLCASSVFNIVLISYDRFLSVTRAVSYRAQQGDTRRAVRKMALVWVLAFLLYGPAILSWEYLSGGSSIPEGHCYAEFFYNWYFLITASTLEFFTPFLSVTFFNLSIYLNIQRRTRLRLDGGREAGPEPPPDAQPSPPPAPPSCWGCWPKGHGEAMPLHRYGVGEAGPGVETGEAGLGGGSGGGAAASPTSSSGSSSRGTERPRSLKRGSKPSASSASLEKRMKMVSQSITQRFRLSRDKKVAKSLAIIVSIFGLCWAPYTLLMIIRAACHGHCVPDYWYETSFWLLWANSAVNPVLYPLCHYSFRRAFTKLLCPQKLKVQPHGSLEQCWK
How it was run: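 Competition binding used [125I]-iodoproxyfan against human recombinant H3R and native mouse brain cortex H3R. Ki values are means of at least two experiments run in duplicate or triplicate, reported as mean ± SEM.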

Liver microsomes = test: Metabolic stability in human liver microsomes at 100 nM upto 250 mins by LC-MS/MS; format: ADME, Microsome; settings: 0.1 µM; how it was run: as §1
[5] = AUC (0 to 8 hrs) in Swiss mouse brain at 10 mg/kg, po by LC-MS/MS; format: ADME, organism-based; design: time < 8 hr, dose 10 mg/kg, route oral; how it was run: as §3
Cytochrome P450 2D6 = Cytochrome P450 2D6 (Homo sapiens, UniProt P10635); test: Inhibition of CYP2D6; format: ADME; how it was run: as §2
Cytochrome P450 2D6, sequence (P10635 whole entry): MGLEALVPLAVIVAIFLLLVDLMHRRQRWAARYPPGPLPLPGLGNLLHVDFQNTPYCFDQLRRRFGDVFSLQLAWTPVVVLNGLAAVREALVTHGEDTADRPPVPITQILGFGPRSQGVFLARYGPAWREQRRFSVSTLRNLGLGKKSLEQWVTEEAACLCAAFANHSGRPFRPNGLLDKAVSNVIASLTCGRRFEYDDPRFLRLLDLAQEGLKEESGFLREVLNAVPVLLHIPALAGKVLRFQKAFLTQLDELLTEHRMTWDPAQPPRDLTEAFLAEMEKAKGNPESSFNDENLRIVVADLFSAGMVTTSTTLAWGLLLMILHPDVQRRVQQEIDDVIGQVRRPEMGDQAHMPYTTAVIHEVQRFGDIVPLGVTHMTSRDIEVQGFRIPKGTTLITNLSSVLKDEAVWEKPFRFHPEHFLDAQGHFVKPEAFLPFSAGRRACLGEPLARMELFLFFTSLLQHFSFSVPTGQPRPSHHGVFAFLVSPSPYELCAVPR

Cytochrome P450 2C9 = Cytochrome P450 2C9 (Homo sapiens, UniProt P11712); test: Inhibition of CYP2C9; format: ADME; how it was run: as §2
Cytochrome P450 2C9, sequence (P11712 whole entry): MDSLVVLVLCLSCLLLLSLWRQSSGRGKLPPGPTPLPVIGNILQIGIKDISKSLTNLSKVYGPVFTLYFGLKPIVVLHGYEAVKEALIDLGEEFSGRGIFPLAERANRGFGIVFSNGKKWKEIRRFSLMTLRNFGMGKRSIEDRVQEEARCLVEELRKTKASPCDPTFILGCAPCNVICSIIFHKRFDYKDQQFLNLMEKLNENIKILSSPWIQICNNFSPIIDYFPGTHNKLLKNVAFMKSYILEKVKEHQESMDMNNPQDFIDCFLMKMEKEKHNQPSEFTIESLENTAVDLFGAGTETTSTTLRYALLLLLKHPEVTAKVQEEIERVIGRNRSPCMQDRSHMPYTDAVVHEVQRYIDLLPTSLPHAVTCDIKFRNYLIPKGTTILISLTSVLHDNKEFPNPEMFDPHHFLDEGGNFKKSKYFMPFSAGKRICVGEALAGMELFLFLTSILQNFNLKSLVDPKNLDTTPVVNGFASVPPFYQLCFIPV

CYP2C9 = CYP2C9 (Homo sapiens, UniProt P11712); test: Inhibition of CYP2C9 at 1 uM; format: ADME; how it was run: as §2
CYP2C9, sequence (P11712 whole entry): as above

CYP3A4 = CYP3A4 (Homo sapiens, UniProt P08684); test: Inhibition of CYP3A4 at 1 uM; format: ADME; how it was run: as §2
CYP3A4, sequence (P08684 whole entry): as the sequence (P08684 whole entry, canonical isoform) above

CYP2D6 = CYP2D6 (Homo sapiens, UniProt P10635); test: Inhibition of CYP2D6 at 1 uM; format: ADME; how it was run: as §2
CYP2D6, sequence (P10635 whole entry): as the sequence (P10635 whole entry) above

[6] = AUC (0 to 3 hrs) in Swiss mouse brain at 10 mg/kg, po by LC-MS/MS; format: ADME, organism-based; design: time < 3 hr, dose 10 mg/kg, route oral
[7] = Tmax in Swiss mouse brain at 10 mg/kg, po by LC-MS/MS; format: ADME, organism-based; design: dose 10 mg/kg, route oral
[8] = Tmax in Swiss mouse plasma at 10 mg/kg, po by LC-MS/MS; format: ADME, organism-based; design: dose 10 mg/kg, route oral
[9] = AUC (0 to 3 hrs) in Swiss mouse plasma at 10 mg/kg, po by LC-MS/MS; format: ADME, organism-based; design: time < 3 hr, dose 10 mg/kg, route oral

Row | SMILES | Ki (Histamine H3 receptor [1]) | IC50 (Cytochrome P450 2C9) | inhibition at 1 µM (CYP2C9) | inhibition at 1 µM (CYP3A4) | inhibition at 1 µM (CYP2D6) | other results
1 | c1cc([C@H]2CC[C@H](N3CCOCC3)CC2)ccc1OCCCN1CCCCC1 | 0.41 nM | 44000 nM | – | – | – | Stability (Liver): Stable; IC50 (Cytochrome P450 3A4): 66200 nM; inhibition at 10 µM (hERG (KCNH2)): 34%; Kp [2]: 7.4; AUC(0-t) at 8 h [3]: 2110 ng·h/mL; ED50 (Mus musculus): 1.3 mg/kg; Ki (Histamine H3 receptor [4]): 1.6 nM; Stability (Liver microsomes): Stable; AUC(0-t) at 8 h [5]: 15600 ng·h/mL; IC50 (Cytochrome P450 2D6): > 100000 nM
2 | OC1CCN([C@H]2CC[C@@H](c3ccc(OCCCN4CCCCC4)cc3)CC2)CC1 | 0.92 nM | – | – | – | – | –
3 | OC1CCN([C@H]2CC[C@H](c3ccc(OCCCN4CCCCC4)cc3)CC2)CC1 | 0.57 nM | – | 3.4% | 3.3% | 15.7% | –
4 | c1ccc2c(c1)CN([C@H]1CC[C@@H](c3ccc(OCCCN4CCCCC4)cc3)CC1)C2 | 0.41 nM | – | – | – | – | –
5 | c1ccc2c(c1)CN([C@H]1CC[C@H](c3ccc(OCCCN4CCCCC4)cc3)CC1)C2 | 0.17 nM | – | 25.1% | 8.9% | 21.9% | Ki (Histamine H3 receptor [4]): 1.4 nM
6 | c1ccc(CN[C@H]2CC[C@@H](c3ccc(OCCCN4CCCCC4)cc3)CC2)cc1 | 0.29 nM | – | – | – | – | –
7 | c1ccc(CN[C@H]2CC[C@H](c3ccc(OCCCN4CCCCC4)cc3)CC2)cc1 | 0.26 nM | 1000 nM | 47.8% | 39.9% | 20% | Ki (Histamine H3 receptor [4]): 2.1 nM
8 | CCCCN[C@H]1CC[C@@H](c2ccc(OCCCN3CCCCC3)cc2)CC1 | 0.53 nM | 1000 nM | 53.9% | 25.4% | 2.9% | –
9 | CCCCN[C@H]1CC[C@H](c2ccc(OCCCN3CCCCC3)cc2)CC1 | 0.64 nM | 1000 nM | 54.7% | 26.6% | -8.9% | –
10 | CN[C@H]1CC[C@H](c2ccc(OCCCN3CCCCC3)cc2)CC1 | 3.2 nM | – | – | – | – | –
11 | CN([C@H]1CC[C@H](c2ccc(OCCCN3CCCCC3)cc2)CC1)S(=O)(=O)c1ccccc1 | 5.5 nM | – | – | – | – | –
12 | c1cc(OCCCN2CCCCC2)ccc1CN1CCCCC1 [JNJ-5207852] | – | – | – | – | – | AUC(0-t) at 3 h [6]: 1100 ng·h/mL; Tmax [7]: 3 h; Tmax [8]: 0.5 h; AUC(0-t) at 3 h [9]: 1040 ng·h/mL
